How the values were obtained:
[1] = molecular target: Transthyretin (Homo sapiens) (UniProt P02766); test: Inhibition of L55P TTR fibril formation was measured at OD400.; type: functional
How it was run: (§1)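 Stagnant fibril formation assay. TTR at 0.4 mg/mL in 10 mM sodium phosphate, 100 mM KCl, 1 mM EDTA, pH 7.6, was preincubated 30 min at 37 °C with compound added from DMSO stock. Acetate buffer then lowered the pH to 4.2 (wild type) or 5 (V30M, L55P), and samples stood unagitated 72 h at 37 °C. After vortexing, turbidity was read at 400 nm and expressed as percent of the no-inhibitor sample. Triplicates.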

[2] = molecular target: Transthyretin (Homo sapiens) (UniProt P02766); test: (§2) Quaternary structure of the soluble protein after incubation of 3.6 uM of compound; type: functional
[3] = molecular target: Transthyretin (Homo sapiens) (UniProt P02766); test: Inhibition of V30M TTR fibril formation at OD400; type: functional; how it was run: as §1
[4] = molecular target: Transthyretin (Homo sapiens) (UniProt P02766); test: as §2; type: functional; remark: listed apart in the source
[5] = molecular target: Transthyretin (Homo sapiens) (UniProt P02766); test: Inhibition of wild type TTR fibril formation at OD400; type: functional; how it was run: as §1
[6] = molecular target: Transthyretin (Homo sapiens) (UniProt P02766); test: as §2; type: functional; remark: listed apart in the source
[7] = molecular target: Transthyretin (Homo sapiens) (UniProt P02766); test: Quaternary structure of the soluble protein after incubation of 10.8 uM of compound
[8] = molecular target: Transthyretin (Homo sapiens) (UniProt P02766); test: Quaternary structure of the soluble protein after incubation of 3.6 uM L55P TTR with 10.8 uM of compound; type: functional
How it was run: (§3)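 3.6 µM TTR (wild type, V30M or L55P) was held 72 h with 10.8 µM compound under stagnant fibril formation conditions at the variant's pH maximum. Precipitate was removed by spinning at 14 000 rpm, and the supernatant was analysed by analytical ultracentrifugation to give % tetramer, monomer and aggregate and MW.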

[9] = molecular target: Transthyretin (Homo sapiens) (UniProt P02766); test: Quaternary structure of the soluble protein after incubation of 3.6 uM V30M TTR with 10.8 uM of compound; type: functional; how it was run: as §3
[10] = molecular target: Transthyretin (Homo sapiens) (UniProt P02766); test: Quaternary structure of the soluble protein after incubation of 3.6 uM wild type TTR with 10.8 uM of compound; type: functional; how it was run: as §3
[11] = First dissociation constant of the binding of compound to V30M TTR; type: functional
How it was run: (§4)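 Isothermal titration calorimetry at pH 7.6 (100 mM phosphate, 100 mM KCl, 1 mM EDTA). A 435 µM ligand solution in this buffer, concentration set by ε280 = 10 400 M-1 cm-1, was titrated into cells holding 21.1 µM wild type, 20.1 µM V30M or 20.0 µM L55P TTR.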

[12] = Second dissociation constant of the binding of compound to V30M TTR; type: functional; how it was run: as §4
[13] = molecular target: Transthyretin (Homo sapiens) (UniProt P02766); test: First dissociation constant of the binding of compound to L55P TTR; type: functional; how it was run: as §4
[14] = molecular target: Transthyretin (Homo sapiens) (UniProt P02766); test: Second dissociation constant of the binding of compound to L55P TTR; type: functional; how it was run: as §4
[15] = molecular target: Transthyretin (Homo sapiens) (UniProt P02766); test: First dissociation constant of the binding of compound to wild type TTR; type: functional; how it was run: as §4
[16] = molecular target: Transthyretin (Homo sapiens) (UniProt P02766); test: Second dissociation constant of the binding of compound to wild type TTR; type: functional; how it was run: as §4

Structure (SMILES) | Formation [1] [%] | Formation [3] [%] | Formation [5] [%] | also measured
CCc1ccccc1Nc1c(Cl)cccc1Cl | 85 | 70 | 82 | 
COC(=O)Cc1ccccc1Nc1c(Cl)cccc1Cl | 90 | 90 | 78 | 
CCCc1ccccc1Nc1c(Cl)cccc1Cl | 90 | 85 | 100 | 
OCCc1ccccc1Nc1c(Cl)cccc1Cl | 90 | 62 | 60 | 
CC(C)c1ccccc1Nc1c(Cl)cccc1Cl | 90 | 80 | 85 | 
ClCCc1ccccc1Nc1c(Cl)cccc1Cl | 90 | 70 | 75 | 

More lines, main results first:

Formation [1] [%] | Formation [3] [%] | Formation [5] [%] | Structure (SMILES) | also measured
45 | 28 | 32 | O=C(O)Cc1ccccc1Nc1c(Cl)cc(C(=O)O)cc1Cl | Tetramer [2]: 95%; Tetramer [4]: > 95%; Tetramer [6]: 95%; Monomer [7]: 5%
 | 27 | 30 | O=C(O)c1ccccc1Nc1c(Cl)cccc1Cl | 
75 | 33 | 40 | O=C(O)c1cc(Cl)c(Nc2ccc([N+](=O)[O-])cc2)c(Cl)c1 | Tetramer [8]: > 95%; Aggregate [9]: 10%; Tetramer [9]: 90%; Aggregate [10]: 7%; Tetramer [10]: 93%
53 | 27 | 30 | O=C(O)Cc1ccccc1Nc1cc(Cl)cc(Cl)c1 | Tetramer [2]: 76%; Tetramer [4]: > 95%; Tetramer [6]: > 95%; Aggregate [7]: 24%
72 | 33 | 35 | O=C(O)Cc1ccccc1Nc1c(Cl)cccc1Cl | Kd1 [11]: 160 nM; Kd2 [12]: 3.9 µM; Kd1 [13]: 380 nM; Kd2 [14]: 6.18 µM; Kd1 [15]: 60 nM; Kd2 [16]: 1200 nM
 | 67 | 65 | NC(=O)Cc1ccccc1Nc1c(Cl)cccc1Cl | 
50 | 30 | 34 | O=C(O)c1ccccc1Nc1cc(Cl)cc(Cl)c1 | 

Source: ChEMBL document CHEMBL1135801, “Synthesis, structure, and activity of diclofenac analogues as transthyretin amyloid fibril formation inhibitors” (J Med Chem, 2002)
